We go through 18 compounds from ChEMBL document CHEMBL1141826, “From a phagostimulant natural product to semisynthetic antifeedants against Spodoptera littoralis larvae: chemical transformations of the neoclerodane diterpenoid scutegalin B” (J Nat Prod, 1999).

For test [1], the system named is Spodoptera littoralis. Put plainly: Antifeedant activity against sixth stadium larvae of Spodoptera littoralis assessed as antifeedant index at 100 ppm after 16 hrs. The format is functional. The procedure, abridged:
(§1)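 Choice test: sixth-stadium larvae were starved 4 h and each placed in a Petri dish with two sucrose-treated glass-fiber disks (100 μL 0.05 M, 2.1 cm), one a control and one carrying compound at 100 ppm. Disks were reweighed, and index = [(C−T)/(C+T)]×100 from weights eaten. Negative values mean phagostimulation. 10 replications; Wilcoxon signed-ranks test, P<0.05.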

For test [2], the system named is Spodoptera littoralis. Put plainly: Antifeedant activity against sixth stadium larvae of Spodoptera littoralis after 16 hrs. The format is functional, organism-based. The procedure, abridged: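 No-choice feeding test: glass-fiber disks (2.1 cm) made palatable with 100 μL 0.05 M sucrose, then treated with 100 μL of test solution at 1, 10, 100 or 1000 ppm and offered to S. littoralis larvae. Ended at 16 h, when 50% of control disks were consumed. Disks were reweighed, and EC50 for 50% reduction in feeding was estimated relative to the sucrose control. 10 replications per concentration.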

Test [3] deals with Spodoptera littoralis. Put plainly: Phagostimulant activity against sixth stadium larvae of Spodoptera littoralis assessed as antifeedant index at 100 ppm after 16 hrs. It counts as functional. In short, it runs like this: as §1

The structures appear in SMILES notation. Bounds are passed on as bounds.

`CC(=O)O[C@@H]1[C@@H](C)[C@](C)(CC[C@H]2CCOC2=O)[C@H]2C[C@@H]3C[C@]4(CO4)[C@]2([C@@H](OC(=O)C(C)C)O3)[C@H]1O`: the Activity in test [1] came out at 37.5%. For the same compound, the EC50 in test [2] is more than 1000 ppm. With `CC(=O)O[C@H]1C[C@@H](C)[C@](C)([C@@H]2C[C@H]3C=CO[C@H]3O2)[C@H]2C[C@@H]3C[C@]4(CO4)[C@]12C(OC(=O)C(C)C)O3` (some centres not stated) [JODRELLIN B], in test [1], the Activity came out at 100%. Consider `C/C=C(\C)C(=O)O[C@H]1O[C@@H]2C[C@@H]3[C@@](C)(CC[C@H]4CCOC4=O)[C@H](C)[C@@H](O)[C@H](OC(C)=O)[C@]13[C@@]1(CO1)C2`, for which, in test [1], the Activity is recorded as 29.3%. Further, in test [2], the EC50 is on record as more than 1000 ppm. Turning to `CC(=O)O[C@H]1C(=O)[C@@H](C)[C@](C)(CC[C@H]2CCOC2=O)[C@H]2C[C@@H]3C[C@]4(CO4)[C@@]21C(=O)O3`, in test [1], the Activity came to 44.1%. The EC50 in test [2] was more than 1000 ppm. Consider `CC(=O)OCC[C@H](CC[C@@]1(C)[C@H](C)[C@@H](OC(C)=O)[C@H](OC(C)=O)[C@]23[C@@H]1C[C@H](C[C@]21CO1)O[C@@H]3O)COC(C)=O`, for which the Activity in test [3] is recorded as -38.8%. Regarding `C/C=C(\C)C(=O)O[C@H]1C[C@H](C)[C@](C)([C@@H](O)CC2=CC(=O)OC2)[C@H]2CCC[C@]3(CO3)[C@]12COC(C)=O` [SCUTALPIN C], the Activity in test [1] came to 96.8%. This compound also showed an EC50 in test [2] of less than 1 ppm. As for `CC(=O)OCC[C@H](CC[C@@]1(C)[C@H](C)[C@@H](OC(C)=O)[C@H](OC(C)=O)[C@]23C(=O)O[C@H](C[C@H]12)C[C@]31CO1)COC(C)=O`, the Activity in test [3] was -27.4%.

With `C/C=C(\C)C(=O)O[C@H]1O[C@@H]2C[C@@H]3[C@@](C)(CC[C@H]4CCOC4=O)[C@H](C)[C@@H](OC(C)=O)[C@H](O)[C@]13[C@@]1(CO1)C2`, the Activity in test [1] came out at 18.6%. For the same compound, the EC50 in test [2] is listed as more than 1000 ppm. `CO[C@H]1O[C@@H]2C[C@@H]3[C@@](C)(CC[C@H]4CCOC4=O)[C@H](C)[C@@H](OC(C)=O)[C@H](OC(C)=O)[C@]13[C@@]1(CO1)C2`: in test [3], the Activity is reported as -29.5%. As to `CC(=O)OC1O[C@@H]2C[C@@H]3[C@@](C)([C@@H]4C[C@H]5C=CO[C@H]5O4)[C@H](C)C[C@H](OC(C)=O)[C@]13[C@@]1(CO1)C2` (some centres not stated) [JODRELLIN A], the Activity in test [1] came out at 92%. Take `C/C=C(\C)C(=O)O[C@H]1O[C@@H]2C[C@@H]3[C@@](C)(CC[C@@H](CCOC(C)=O)COC(C)=O)[C@H](C)[C@@H](OC(C)=O)[C@H](OC(C)=O)[C@]13[C@@]1(CO1)C2`: the Activity in test [3] was -0.4%.

In the case of `C/C=C(\C)C(=O)O[C@H]1O[C@@H]2C[C@@H]3[C@@](C)(CC[C@H]4CCO[C@H]4O)[C@H](C)[C@@H](O)[C@H](OC(C)=O)[C@]13[C@@]1(CO1)C2` [SCUTEGALIN B], the Activity in test [3] is -27%. Moreover, the EC50 in test [2] is listed as 870 ppm.

Take `CC(=O)O[C@@H]1C[C@@H]2[C@@](C)(CC[C@H]3CCOC3=O)[C@H](C)[C@@H](OC(C)=O)[C@H](OC(C)=O)[C@@]2(C=O)[C@@]2(CO2)C1`: the Activity in test [1] is reported as 17.2%.

For the compound `CC(=O)O[C@@H]1[C@@H](C)[C@](C)(CC[C@H]2CCOC2=O)[C@H]2C[C@@H](OC(=O)C(C)C)C[C@]3(CO3)[C@]2(C=O)[C@H]1OC(C)=O`, the Activity in test [3] was -10%.

For the compound `CC(=O)O[C@@H]1[C@@H](C)[C@](C)(CC[C@H]2CCOC2=O)[C@H]2C[C@@H]3C[C@]4(CO4)[C@]2([C@@H](O)O3)[C@H]1O`, the Activity in test [1] is listed as 67%. This compound yielded an EC50 in test [2] of 51 ppm. As for `CC(=O)O[C@@H]1[C@@H](C)[C@](C)(CC[C@H]2CCOC2=O)[C@H]2C[C@@H]3C[C@]4(CO4)[C@]2([C@@H](O)O3)[C@H]1OC(C)=O`, the Activity in test [1] is 34%. In addition, the EC50 in test [2] is more than 1000 ppm.

In the case of `C/C=C(\C)C(=O)O[C@H]1O[C@@H]2C[C@@H]3[C@@](C)(CC[C@H]4CCOC4=O)[C@H](C)C(=O)[C@H](OC(C)=O)[C@]13[C@@]1(CO1)C2`, in test [1], the Activity is on record as 36.5%. For the same compound, in test [2], the EC50 turned out to be 350 ppm. For the compound `C/C=C(\C)C(=O)O[C@H]1O[C@@H]2C[C@@H]3[C@@](C)(CC[C@H](CO)CCO)[C@H](C)[C@@H](OC(C)=O)[C@H](OC(C)=O)[C@]13[C@@]1(CO1)C2`, the Activity in test [1] is 18.8%.
